Test results published in ChEMBL document CHEMBL1156656, “HIV-1 ribonuclease H inhibitory phenolic glycosides from Eugenia hyemalis” (J Nat Prod, 2008).
The source made the active and inactive calls. The calls are words filed in the database; no cut-off is given here.

Key:
[1] = Inhibition of HIV1 RNase H by FRET assay; design: species or system Human immunodeficiency virus 1
How it was run: (§1)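 RNase H enzymes (HIV-1, HIV-2, human) assayed by high-throughput fluorescence resonance energy transfer (FRET) cleavage assay; extracts run in presence of 1% bovine serum albumin.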

[2] = Inhibition of HIV2 RNase H by FRET assay; design: species or system Human immunodeficiency virus 2; how it was run: as §1
Escherichia coli = experiment: Inhibition of Escherichia coli RNase H by FRET assay
[3] = Inhibition of human RNase H by FRET assay; how it was run: as §1
[4] = system: Human immunodeficiency virus; experiment: Antiviral activity against HIV-RF in human CEM-SS cells assessed as cytopathogenicity at 20 ug/ml; format: functional, organism-based
How it was run: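 Human CEM-SS T cells infected with HIV-1 strain RF; XTT-based cell viability read-out of protection from viral cytopathic effect; highest dose tested 20 μg/mL.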

Structure (SMILES)	IC50 [1]	IC50 [2]	Activity (Escherichia coli)	IC50 [3]	Activity [4]
O=C(OC[C@H]1O[C@@H](Oc2ccc(O)cc2)[C@H](OC(=O)c2cc(O)c(O)c(O)c2)[C@@H](O)[C@@H]1OC(=O)c1cc(O)c(O)c(O)c1)c1cc(O)c(O)c(O)c1	0.68 µM	0.1 µM	inactive	0.04 µM	–
O=C(OC[C@H]1O[C@@H](Oc2c(-c3ccc(O)cc3)oc3cc(O)cc(O)c3c2=O)[C@H](O)[C@@H](O)[C@@H]1O)c1cc(O)c(O)c(O)c1	> 16.6 µM	5.19 µM	inactive	9.5 µM	–
C[C@H]1O[C@H](Oc2c(-c3ccc(O)cc3)oc3cc(O)cc(O)c3c2=O)[C@@H](O)[C@@H](OC(=O)c2cc(O)c(O)c(O)c2)[C@H]1O	> 17.1 µM	9.12 µM	inactive	7.25 µM	–
O=C(OC[C@H]1O[C@@H](OC(=O)c2cc(O)c(O)c(O)c2)[C@H](OC(=O)c2cc(O)c(O)c(O)c2)[C@@H](O)[C@@H]1O)c1cc(O)c(O)c(O)c1	10.2 µM	0.28 µM	inactive	0.55 µM	–
O=C(OC[C@H]1O[C@@H](Oc2ccc(O)cc2)[C@H](OC(=O)c2cc(O)c(O)c(O)c2)[C@@H](O)[C@@H]1O)c1cc(O)c(O)c(O)c1	5.05 µM	0.28 µM	inactive	0.55 µM	–
O=C(OC[C@H]1O[C@@H](Oc2ccc(O)cc2)[C@H](OC(=O)c2cc(O)c(O)c(O)c2)[C@@H](O)[C@@H]1O)c1ccc(O)cc1 [HYEMALOSIDE B]	> 18.3 µM	3.32 µM	inactive	2.44 µM	–
O=C(O[C@@H]1[C@@H](OC(=O)c2cc(O)c(O)c(O)c2)[C@H](Oc2ccc(O)cc2)O[C@@H]2COC(=O)c3cc(O)c(O)c(O)c3-c3c(cc(O)c(O)c3O)C(=O)O[C@@H]12)c1cc(O)c(O)c(O)c1 [HYEMALOSIDE C]	1.19 µM	0.84 µM	inactive	0.07 µM	–
C[C@@H]1O[C@@H](Oc2c(-c3ccc(O)c(O)c3)oc3cc(O)cc(O)c3c2=O)[C@H](O)[C@H](O)[C@H]1O [QUERCITRIN]	> 22.3 µM	21.3 µM	inactive	12.5 µM	–
C[C@H]1O[C@H](Oc2c(-c3ccc(O)cc3)oc3cc(O)cc(O)c3c2=O)[C@@H](OC(=O)c2cc(O)c(O)c(O)c2)[C@@H](O)[C@H]1O	> 17.1 µM	3.38 µM	inactive	3.03 µM	–
O=C(OC[C@H]1O[C@@H](Oc2ccc(O)cc2)[C@H](OC(=O)c2cc(O)c(O)c(O)c2)[C@@H](OC(=O)c2cc(O)c(O)c(O)c2)[C@@H]1O)c1cc(O)c(O)c(O)c1 [HYEMALOSIDE A]	1.46 µM	0.58 µM	inactive	0.18 µM	–
O=C(O[C@H]1[C@H](Oc2ccc(O)cc2)O[C@H](CO)[C@@H](O)[C@@H]1O)c1cc(O)c(O)c(O)c1	> 23.5 µM	> 23.5 µM	inactive	> 23.5 µM	–
O=C(O[C@H]1[C@H](O)[C@@H](O)[C@H](Oc2ccc(O)cc2)O[C@@H]1CO)c1cc(O)c(O)c(O)c1	> 23.5 µM	> 23.5 µM	inactive	> 23.5 µM	inactive
